Experimental data published in ChEMBL document CHEMBL1145119, “Esters, retroesters, and a retroamide of palmitic acid: pool for the first selective inhibitors of N-palmitoylethanolamine-selective acid amidase” (J Med Chem, 2003).

Columns and labels:
[1] = target: Cannabinoid receptor 1 (Homo sapiens) (UniProt P21554); test: Binding affinity against human Cannabinoid receptor 1 using CHO-hCB1 transfected cell membrane and [3H]CP-55940 as radioligand at 10 uM
In short: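 Membranes from CHO cells transfected with human CB1 were incubated with 1 nM [3H]-CP55,940 and test compound at 10 μM. Nonspecific binding was defined with 10 μM HU-210. The value is percent inhibition of specific radioligand binding.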

[2] = target: Cannabinoid receptor 2 (Homo sapiens) (UniProt P34972); test: Binding affinity against human CB2 receptor by using CHO-hCB2 transfected cell membrane [3H]WIN-55212-2 as radioligand at 10 uM
In short: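 Membranes from CHO cells transfected with human CB2 were incubated with 1 nM [3H]-WIN55,212-2 and test compound at 10 μM. Nonspecific binding was defined with 10 μM HU-210. The value is percent inhibition of specific radioligand binding.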

[3] = target: N-acylethanolamine-hydrolyzing acid amidase (Rattus norvegicus) (UniProt Q5KTC7); test: Inhibition of N-palmitoylethanolamine-selective acid amidase (NPAA) from rat lung homogenates at 100 uM
[4] = target: T1, Fatty-acid amide hydrolase 1 (Rattus norvegicus) (UniProt P97612); test: Inhibition of fatty acid amide hydrolase (FAAH) from rat brain homogenates at 100 uM; assay type: tissue-based
T1 sequence (whole entry): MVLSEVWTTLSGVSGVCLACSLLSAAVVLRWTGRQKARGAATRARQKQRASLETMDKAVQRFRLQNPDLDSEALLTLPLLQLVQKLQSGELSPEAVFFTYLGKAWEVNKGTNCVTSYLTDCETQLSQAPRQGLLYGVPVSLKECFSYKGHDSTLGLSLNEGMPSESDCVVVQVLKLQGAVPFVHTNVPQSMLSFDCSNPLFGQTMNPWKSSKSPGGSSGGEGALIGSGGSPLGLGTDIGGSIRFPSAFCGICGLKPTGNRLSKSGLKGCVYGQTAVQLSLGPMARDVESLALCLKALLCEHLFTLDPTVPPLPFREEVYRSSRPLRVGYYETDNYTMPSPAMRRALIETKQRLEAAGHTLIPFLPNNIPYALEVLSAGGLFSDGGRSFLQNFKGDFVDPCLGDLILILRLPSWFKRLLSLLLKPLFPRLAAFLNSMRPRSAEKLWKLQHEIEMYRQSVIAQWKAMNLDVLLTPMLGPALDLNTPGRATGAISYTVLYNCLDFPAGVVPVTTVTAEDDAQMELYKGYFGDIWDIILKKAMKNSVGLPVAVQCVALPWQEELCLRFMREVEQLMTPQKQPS
In short: (§1)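 Hydrolysis of [3H]-anandamide by rat brain homogenate was measured at assay pH 7.6. Compound was mostly tested over 0.5–100 μM, and percent inhibition is given at 10 and 100 μM. A value below 0 means activity remaining exceeded 100%.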

[5] = target: T1, Fatty-acid amide hydrolase 1 (Rattus norvegicus); test: Inhibition of fatty acid amide hydrolase (FAAH) from rat brain homogenates at 10 uM; assay type: tissue-based; in short: as §1
[6] = test system: RBL-2H3; test: Compound was tested for the inhibition of [3H]anandamide Uptake in RBL-2H3 cells at 100 uM; assay type: functional; conditions: Rattus norvegicus
In short: (§2)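 RBL-2H3 cells (passage 38) were preincubated with compound (10, 30 or 100 μM). They were then exposed to 2 μM [3H]-arachidonoyl-labeled anandamide for 8 min. Uptake was taken as accumulation in cell wells minus parallel cell-free wells. 200 μM AM404 served as positive control in every assay. The value is percent inhibition of uptake.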

[7] = target: T1, Fatty-acid amide hydrolase 1 (Rattus norvegicus); test: Compound was tested for the inhibition of fatty acid amide hydrolase from rat brain homogenates at 10 uM in buffer B of pH 6 by using 10 uM [3H]ethanolamine-labeled anandamide as substrate; assay type: tissue-based
In short: (§3)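 The rat brain homogenate FAAH assay used 10 μM [3H]-ethanolamine-labeled anandamide as substrate. Protein was 10 μg per assay at pH 6 and 3 μg at pH 9. Buffer A was 10 mM Tris-HCl and 1 mM EDTA with fatty acid-free BSA. Buffer B was 125 mM Tris, 1 mM EDTA, 0.2% glycerol, 0.02% Triton X-100 and 0.4 mM HEPES, without BSA. pH was adjusted with NaOH or HCl. Compounds were tested at 10, 30 and 100 μM. The value is percent inhibition.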

[8] = target: T1, Fatty-acid amide hydrolase 1 (Rattus norvegicus); test: Compound was tested for the inhibition of fatty acid amide hydrolase from rat brain homogenates at 10 uM in buffer A of pH 6 by using 100 uM [3H]ethanolamine-labeled anandamide as substrate; assay type: tissue-based
[9] = target: T1, Fatty-acid amide hydrolase 1 (Rattus norvegicus); test: Compound was tested for the inhibition of fatty acid amide hydrolase from rat brain homogenates at 10 uM in buffer A of pH 9 by using 30 uM [3H]ethanolamine-labeled anandamide as substrate; assay type: tissue-based
[10] = target: T1, Fatty-acid amide hydrolase 1 (Rattus norvegicus); test: Compound was tested for the inhibition of fatty acid amide hydrolase from rat brain homogenates at 10 uM in buffer B of pH 9 by using 10 uM [3H]ethanolamine-labeled anandamide as substrate; assay type: tissue-based; in short: as §3
[11] = test system: RBL-2H3; test: Compound was tested for the inhibition of [3H]anandamide Uptake in RBL-2H3 cells at 10 uM; assay type: functional; conditions: Rattus norvegicus; in short: as §2
[12] = target: T1, Fatty-acid amide hydrolase 1 (Rattus norvegicus); test: Compound was tested for the inhibition of fatty acid amide hydrolase from rat brain homogenates at 10 uM in buffer B of pH 9 by using 100 uM [3H]ethanolamine-labeled anandamide as substrate; assay type: tissue-based
[13] = target: T1, Fatty-acid amide hydrolase 1 (Rattus norvegicus); test: Compound was tested for the inhibition of fatty acid amide hydrolase from rat brain homogenates at 10 uM in buffer A of pH 6 by using 10 uM [3H]ethanolamine-labeled anandamide as substrate; in short: as §3
[14] = target: T1, Fatty-acid amide hydrolase 1 (Rattus norvegicus); test: Compound was tested for the inhibition of fatty acid amide hydrolase from rat brain homogenates at 10 uM in buffer A of pH 9 by using 10 uM [3H]ethanolamine-labeled anandamide as substrate; assay type: tissue-based; in short: as §3
[15] = test system: RBL-2H3; test: Compound was tested for the inhibition of [3H]anandamide Uptake in RBL-2H3 cells at 30 uM; assay type: functional; conditions: Rattus norvegicus; in short: as §2
[16] = target: T1, Fatty-acid amide hydrolase 1 (Rattus norvegicus); test: Compound was tested for the inhibition of fatty acid amide hydrolase from rat brain homogenates at 10 uM in buffer B of pH 6 by using 100 uM [3H]ethanolamine-labeled anandamide as substrate; assay type: tissue-based
[17] = target: T1, Fatty-acid amide hydrolase 1 (Rattus norvegicus); test: Compound was tested for the inhibition of fatty acid amide hydrolase from rat brain homogenates at 10 uM in buffer A of pH 9 by using 100 uM [3H]ethanolamine-labeled anandamide as substrate; assay type: tissue-based
[18] = target: T1, Fatty-acid amide hydrolase 1 (Rattus norvegicus); test: Compound was tested for the inhibition of fatty acid amide hydrolase from rat brain homogenates at 10 uM in buffer A of pH 6 by using 30 uM [3H]ethanolamine-labeled anandamide as substrate; assay type: tissue-based
[19] = species: Rattus norvegicus; test: Compound was tested for the inhibition of N-palmitoylethanolamine-selective acid amidase (NPAA) from rat lung homogenates at 100 uM
In short: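 Enzyme (12 μg protein) was solubilized from the 12 000 × g pellet of rat lung homogenate. It was incubated with 100 μM [14C]-N-palmitoylethanolamine (10 000 cpm) and 100 μM compound for 30 min at 37 °C. Buffer was 50 mM citrate–sodium phosphate, pH 5.0, with 3 mM DTT and 0.1% Triton X-100. Radioactivity was read by imaging scan. The value is percent inhibition.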

Cannabinoid receptor 2 (Homo sapiens), sequence (P34972 whole entry): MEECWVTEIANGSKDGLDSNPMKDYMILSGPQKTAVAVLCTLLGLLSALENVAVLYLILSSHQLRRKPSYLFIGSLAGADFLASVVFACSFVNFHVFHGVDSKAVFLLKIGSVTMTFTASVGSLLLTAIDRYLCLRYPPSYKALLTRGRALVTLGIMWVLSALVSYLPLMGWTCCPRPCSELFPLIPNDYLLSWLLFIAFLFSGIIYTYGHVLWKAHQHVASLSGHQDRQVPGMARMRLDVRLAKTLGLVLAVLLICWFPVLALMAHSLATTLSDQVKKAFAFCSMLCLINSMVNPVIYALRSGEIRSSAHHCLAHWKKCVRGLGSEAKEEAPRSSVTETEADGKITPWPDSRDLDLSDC
N-acylethanolamine-hydrolyzing acid amidase (Rattus norvegicus), sequence (Q5KTC7 whole entry, looked up): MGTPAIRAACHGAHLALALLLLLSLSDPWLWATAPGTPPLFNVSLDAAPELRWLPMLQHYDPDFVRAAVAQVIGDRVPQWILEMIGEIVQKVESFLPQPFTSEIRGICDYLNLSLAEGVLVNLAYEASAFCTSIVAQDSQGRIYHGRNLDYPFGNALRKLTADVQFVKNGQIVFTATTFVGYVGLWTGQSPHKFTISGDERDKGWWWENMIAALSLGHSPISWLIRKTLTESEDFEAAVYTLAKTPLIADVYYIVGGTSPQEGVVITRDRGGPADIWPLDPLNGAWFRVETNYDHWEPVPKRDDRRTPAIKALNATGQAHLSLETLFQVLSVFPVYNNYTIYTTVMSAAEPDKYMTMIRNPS
Cannabinoid receptor 1 (Homo sapiens), sequence (P21554 whole entry): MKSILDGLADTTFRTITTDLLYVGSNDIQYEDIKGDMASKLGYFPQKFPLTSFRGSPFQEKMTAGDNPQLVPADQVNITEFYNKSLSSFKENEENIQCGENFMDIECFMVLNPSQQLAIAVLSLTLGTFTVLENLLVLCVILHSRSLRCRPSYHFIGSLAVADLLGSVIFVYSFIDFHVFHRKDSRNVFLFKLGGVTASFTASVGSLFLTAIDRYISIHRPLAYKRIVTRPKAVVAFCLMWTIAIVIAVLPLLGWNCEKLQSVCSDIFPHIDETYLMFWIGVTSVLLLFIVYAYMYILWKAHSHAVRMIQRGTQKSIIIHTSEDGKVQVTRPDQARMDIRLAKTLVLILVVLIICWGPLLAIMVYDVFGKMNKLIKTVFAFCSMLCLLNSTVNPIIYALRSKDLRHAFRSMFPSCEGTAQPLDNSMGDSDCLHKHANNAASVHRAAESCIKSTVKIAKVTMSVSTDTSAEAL

| Structure (SMILES) | inhibition [1] | inhibition [2] | inhibition [3] | inhibition [4] | inhibition [5] | inhibition at 100 µM [6] | inhibition [7] | inhibition [8] | inhibition [9] | inhibition [10] | inhibition at 10 µM [11] | inhibition [12] | inhibition [13] | inhibition [14] | inhibition at 30 µM [15] | inhibition [16] | inhibition [17] | inhibition [18] | inhibition [19] |
| --- | --- | --- | --- | --- | --- | --- | --- | --- | --- | --- | --- | --- | --- | --- | --- | --- | --- | --- | --- |
| CCCCCCCCCCCCCCCCOC(C)=O | 10% | 9% | 68% | < 0% | < 0% |  |  |  |  |  |  |  |  |  |  |  |  |  |  |
| CCCCCCCCCCCCCCCC(=O)NCCO | 24% | 14% | 34% | 68% | 49% |  |  |  |  |  |  |  |  |  |  |  |  |  |  |
| C=CCOC(=O)CCCCCCCCCCCCCCC | 2% | 1% | 48% | 36% | 16% |  |  |  |  |  |  |  |  |  |  |  |  |  |  |
| CCCCCCCCCCCCCCCC(=O)OCCBr | 2% | 2% | 45% | 31% | 19% |  |  |  |  |  |  |  |  |  |  |  |  |  |  |
| CCCCCCCCCCCCCCCNC(=O)CCO | 4% | 3% | 77% | 8% | < 0% | 28% | 11% | 2% | 5% | 6% | 8% | < 0% | 8% | 20% | 13% | 16% | 7% |  |  |
| CCCCCCCCCCCCCCCCOC(=O)CC [HEXADECYLPROPIONATE] | 12% | 2% | 71% | < 0% | < 0% | 15% | 5% | < 0% | 21% | < 0% | 11% | < 0% | 2% | 26% | 12% | < 0% | 4% | < 0% |  |
| CCCCCCCCCCCCCCCC(=O)OC1CCCCC1 [CYCLOHEXYL PALMITATE] | 14% | 6% | 84% | 36% | 6% | 29% | 20% | 37% | 17% | 12% | 5% | 46% | 8% | 5% | 16% | 51% | 12% | 2% |  |
| CCCCCCCCCCCCCCCC(=O)OC(C)(C)C | 14% | 14% | 23% | < 0% | < 0% |  |  |  |  |  |  |  |  |  |  |  |  |  |  |
| CCCCCCCCCCCCCCCC(=O)OCCCl | 14% | 6% | 55% | 45% | 27% |  |  |  |  |  |  |  |  |  |  |  |  |  |  |
| CCCCCCCCCCCCCCCC(=O)NC1CCCCC1 | 34% | 8% | 23% | 11% | 8% |  |  |  |  |  |  |  |  |  |  |  |  |  |  |
| CCCCCCCCCCCCCCCC(=O)NC | 3% | 8% | 30% | 68% | 35% |  |  |  |  |  |  |  |  |  |  |  |  |  |  |
| CCCCCCCCCCCCCCCC(=O)NC(C)C | 25% | 12% | 25% | 52% | 30% |  |  |  |  |  |  |  |  |  |  |  |  |  |  |
| CCCCCCCCCCCCCCCC(=O)OC(C)C | 8% | 0.5% | 44% | < 0% | < 0% |  |  |  |  |  |  |  |  |  |  |  |  |  |  |
| CCCCCCCCCCCCCCCC(=O)OCc1ccccc1 | 5% | 5% | 50% | 24% | 6% |  |  |  |  |  |  |  |  |  |  |  |  |  |  |
| CCCCCCCCCCCCCCCC(=O)OC | 11% | 14% |  | 69% | 18% |  |  |  |  |  |  |  |  |  |  |  |  |  | 64% |
